Bioassay records (PubChem BioAssay)
CHT inh: inhibitors of human choline transporter CHT | CHT-expressing cells, membrane potential dye, choline response; stronger effect = lower value | B-score at 10 µM | 0.86% of 310,000 active;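 active = B-score over 3 SD under the library average, and starting fluorescence ratio not unusually high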;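 note: choline stimulus applied at its EC90 after an EC20 pre-addition; B-score computed on integrated fluorescence ratio after choline addition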
proCasp7 act: counter-screen: procaspase-7 (human) activation | recombinant procaspase-7, Ac-DEVD-pNA absorbance 405 nm; D23A/D198A/D206A triple mutant, cannot self-cleave; scale: DMSO 0, 5 µM enzyme 100 | activation, % at 8.5 µM | AID 463210 | P55210 | 0.093% of 330,000 active;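 active = percent activation above the screen-wide mean plus 3 SD, cut at about 25% in these data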
Target sequence (P55210 whole entry D23A/D198A/D206A): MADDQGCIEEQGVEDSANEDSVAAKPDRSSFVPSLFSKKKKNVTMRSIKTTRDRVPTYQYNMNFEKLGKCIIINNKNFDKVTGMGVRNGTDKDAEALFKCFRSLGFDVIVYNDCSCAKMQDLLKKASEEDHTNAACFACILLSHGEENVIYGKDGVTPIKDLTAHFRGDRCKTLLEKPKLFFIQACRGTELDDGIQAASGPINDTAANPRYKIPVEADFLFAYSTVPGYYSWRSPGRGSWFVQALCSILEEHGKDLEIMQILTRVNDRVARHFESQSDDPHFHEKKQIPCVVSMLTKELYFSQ
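Assay system: Uncleavable procaspase-7 mutant enzyme / Input: 2 µM procaspase-7 mutant as dispensed / Dosing: single nominal 8.5 µM compound dose, 0.8% DMSO final / Timing: 1 h enzyme–compound preincubation and 2 h substrate reaction, both 25 °C / Detection: p-Nitroaniline absorbance at 405 nm, read at 0 and 120 min / Replication: singlicate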
CHT PAM: allosteric activators of human choline transporter CHT; Q9GZV3; CHT-expressing cells, membrane potential dye, choline EC20; stronger effect = higher value; LV-AA mutant CHT in HEK293 cells; AID 488977; B-score at 10 µM; 0.49% of 310,000 active;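 active = initial fluorescence not abnormally high and integrated response B-score, plate-corrected, over 3 SD above library mean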
procasp3 activ: activators of human procaspase-3; activation, % at 8.5 µM; AID 463141; 0.11% of 330,000 active; recombinant procaspase-3 D3A, Ac-DEVD-pNA absorbance 405 nm;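 active = activation above the mean of all tested compounds plus 3 SD, cut at about 21% in these data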;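 note: 0% = DMSO alone and 100% = DMSO wells spiked with extra 5 µM PC-3 D3A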
Target sequence (P42574 whole entry D9A/D28A/D175A): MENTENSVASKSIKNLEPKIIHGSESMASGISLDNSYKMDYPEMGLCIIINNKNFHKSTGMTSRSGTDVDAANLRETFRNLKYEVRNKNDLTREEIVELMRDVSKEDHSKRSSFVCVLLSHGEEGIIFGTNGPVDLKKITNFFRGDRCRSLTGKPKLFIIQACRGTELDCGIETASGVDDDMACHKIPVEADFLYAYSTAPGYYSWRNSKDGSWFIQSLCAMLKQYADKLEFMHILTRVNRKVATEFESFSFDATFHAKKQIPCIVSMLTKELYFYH
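Technique: 405 nm absorbance of p-nitroaniline, reads at 0 and 120 min; Test system: Procaspase-3 D3A mutant; Incubation: 1 h enzyme-compound preincubation, then 2 h substrate reaction, 25 °C; Repeats: singlicate, each compound tested once; Benchmarks: low control DMSO wells, high control DMSO plus 5 µM PC-3 D3A.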
PC3 dual counter: counter-screen for dual procaspase-3/7 activators: human procaspase-3 activation | shares compounds with proCasp7 act | activation, % at 8.5 µM | 290 tested, under 10 active | recombinant PC-3 D3A, Ac-DEVD-pNA absorbance 405 nm; aspartates 9, 28, 175 changed to alanine; 100% = enzyme control;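 active = mean percent activation across triplicates above a set limit taken from the earlier primary procaspase-3 screen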;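 note: 0% = DMSO wells and 100% = DMSO wells with 5 µM added PC-3 D3A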
PC7 dual conf: confirmation of dual procaspase activators: human procaspase-7 activation; shares compounds with proCasp7 act; activation, % at 8.5 µM; 290 tested, under 10 active; recombinant procaspase-7, Ac-DEVD-pNA absorbance 405 nm; D23A/D198A/D206A mutant that cannot self-cleave;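 active = mean activation above a set limit carried over from the earlier primary screen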;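 note: 0% = DMSO only and 100% = DMSO with added 5 µM PC-7 enzyme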
* = called active by the depositor; i = inactive; . = no result shown. Rows were chosen to be rich in hits. Some 1.3% of all compounds tested hit in one or more screens of this group.

SMILES	CHT inh	proCasp7 act	CHT PAM	procasp3 activ	PC3 dual counter	PC7 dual conf
CCOC(=O)c1c(NC(=O)COC(=O)c2ccccc2NC)sc(C(=O)N(C)C)c1C	i	29*	i	7	-28	-32
CCn1cc(C(=O)OCc2cccc(Br)c2)c(=O)c2ccc(C)nc21	i	5	i	5	.	.
CCn1c(N2CCN(S(=O)(=O)c3ccccc3)CC2)nc2ccccc21	i	10	i	-10	.	.
O=C(c1ccccc1)N1CCN(C(=O)c2nn3c(C(F)(F)F)cc(-c4ccccc4)nc3c2Br)CC1	i	2	i	8	.	.
CCOc1ccc(N(CC(=O)NCC2CCCO2)S(=O)(=O)c2ccc(SC)cc2)cc1 (stereo unspecified)	i	-10	i	1	.	.
COc1ccc(CC(=O)Nc2nn(C)c3nc4c(C)cccc4cc23)cc1	i	40*	i	23*	-30	-35
O=C(C1=NN(c2ccccc2)C2C(=O)N(c3ccccc3)C(=O)C12)c1ccccc1 (stereo unspecified)	i	41*	i	26*	40*	27*
NC(=O)C[n+]1cccc2ccccc21	i	4	i	-2	.	.
CCCCCC(=O)Nc1ccccc1N1CCOCC1	i	-7	i	-4	.	.
COc1cccc(-c2cc3nc(-c4ccccc4)cc(N4CCCC(O)C4)n3n2)c1 (stereo unspecified)	i	50*	i	36*	-11	-11
Cc1ccc(-n2cccc2/C=C2/C(=N)N3C(=NC2=O)SN=C3S(C)(=O)=O)cc1Cl	i	4	i	-13	.	.
O=C(CNc1ccc(Br)cc1)NNC1=NCCC1	i	17	i	-2	.	.
CC(C)=C(C#N)c1nc2ccccc2s1	i	-10	i	-2	.	.
CC(NC(=O)C1=CC=CN2CCS(=O)(=O)N=C12)c1ccc(Cl)cc1Cl (stereo unspecified)	.	5	.	5	.	.
COc1c2ccccc2c(OC)c2ccccc12	i	63*	i	81*	-30	-34
COc1cccc2cc(-c3nc(-c4cccs4)cs3)c(=O)oc12	i	65*	i	17	13	4
O=C(NNC(=O)c1cc2cc3ccccc3nc2s1)c1cccc(C(F)(F)F)c1	i	26*	i	0	-23	-19
COC(=O)C1=C(C)NC(=O)NC1c1ccc(N2CCC(c3ccccc3)=N2)cc1 (stereo unspecified)	i	38*	i	85*	-30	-35
Cc1cc(/C=N/NC(N)=O)c(C)c(CO)c1	i	-4	i	10	.	.
O=C(CSC1=N/C(=C/c2ccco2)C(=O)N1c1ccc(OC(F)F)cc1)NC1CCS(=O)(=O)C1 (stereo unspecified)	i	0	i	-4	.	.
CCN1C(=O)c2ccccc2S(=O)(=O)c2ccc(C(=O)NCCCN(CC(C)C)CC(C)C)cc21	i	5	i	8	.	.
CCn1ccnc1CN(C)C(=O)C1CCC(=O)N(Cc2cccc(F)c2)C1 (stereo unspecified)	i	-6	i	0	.	.
CCC(C)Oc1nc2c(c(=O)n(C)c(=O)n2C)n1C (stereo unspecified)	i	6	i	6	.	.
CC(=O)Nc1ccc(C2=NN(c3ccccc3)C(c3cccs3)C2)cc1 (stereo unspecified)	i	126*	i	157*	-31	-35
CCCS(=O)(=O)c1c(S(=O)(=O)CCC)c2cc(-c3ccncc3)ccn2c1C(=O)OC	i	34*	i	29*	-29	-35
SMILES	CHT inh	proCasp7 act	CHT PAM	procasp3 activ	PC3 dual counter	PC7 dual conf
c1ccc2c(c1)CCN(c1nc(CN3CCOCC3)nc3sc4c(c13)CCCC4)C2	i	3	i	-3	.	.
CCOC(=O)/C(C#N)=C/Nc1cc(OC)ccc1OC	i	87*	i	95*	9	6
Cc1cccn2c(=O)c3cc(C(=O)NCc4cccnc4)c(=N)n(CC4CCCO4)c3nc12 (stereo unspecified)	i	-17	i	-12	.	.
O=C(CC1(CC(=O)N2CCOCC2)CCCC1)Nc1ccc(F)cc1	.	-6	.	3	.	.
CCOC(=O)c1ccc2nc(NC(=O)c3ccco3)sc2c1	i	30*	i	24*	-29	-36
Cc1ccc(-c2cc(-c3ccc(F)cc3)nc(N)c2C#N)o1	i	50*	i	42*	-29	-34
N#Cc1cc2cc3c(cc2nc1N1CCCCC1)OCCO3	i	38*	i	19	-28	-36
O=C1C(Cl)=C(NCCc2ccccc2)C(=O)N1CCc1ccccc1	i	33*	i	4	-12	-6
COc1ccc(Nc2ncc(C(=O)N3CCN(c4ccc(F)cc4)CC3)c3ccccc23)cc1	i	27*	i	13	8	0
O=C(C1=NN(c2ccccc2)C2C(=O)N(c3ccccc3Cl)C(=O)C12)c1ccccc1 (stereo unspecified)	i	48*	i	30*	45*	34*
O=C(Nc1cccnc1)c1sc(Nc2ccccc2)nc1-c1ccccc1	i	29*	i	10	6	1
O=c1c(O)c(-c2ccccc2)oc2cc(O)cc(O)c12	.	-3	.	-4	.	.
Cc1ccc(NC(=O)CCC(=O)NNC(=S)Nc2ccc(F)cc2F)cc1C	i	-2	i	-6	.	.
Nc1c(S(=O)(=O)c2cccs2)c2nc3ccccc3nc2n1Cc1ccccc1	i	55*	i	44*	-29	-36
COc1ccc(-c2cc(C(F)(F)F)n3nc(C(=O)NCc4ccco4)cc3n2)cc1	i	42*	i	60*	-30	-37
O=C(OCc1ccccc1Cl)c1cccnc1Cl	i	-2	i	-6	.	.
CC1CCCCN1C(=O)CN1C(=O)c2ccccc2S1(=O)=O (stereo unspecified)	i	17	i	-3	.	.
O=c1c(-c2nc3ccccc3s2)cccn1Cc1ccc(Cl)cc1	i	90*	i	123*	-29	-36
Cc1cc(C)c(C#N)c(OCC(=O)c2ccc(Br)cc2)n1	i	46*	i	4	-5	-3
CC1CCCCC1NC(=O)C1CCN(S(=O)(=O)c2ccc(-n3cnnn3)cc2)CC1 (stereo unspecified)	i	-4	i	0	.	.
O=c1cc(-c2ccc(O)cc2)oc2ccc3ccccc3c12	.	29*	.	22*	4	2
COc1ccccc1N1CN(S(=O)(=O)c2ccc(C)cc2)c2nc3ccccc3nc21	.	14	.	18	.	.
COc1ccc(C(=O)C[n+]2ccccc2C)cc1	i	10	i	0	.	.
